# Measured values reported in ChEMBL document CHEMBL4627246, “Pyroglutamide-Based P2X7 Receptor Antagonists Targeting Inflammatory Bowel Disease” (J Med Chem, 2020).
# Activity calls are given as the source filed them. No cut-off for these calls is given here.
# What was measured:
# [1] = Drug metabolism in human liver microsomes assessed as metabolite N-[(2,4-dichlorophenyl)methyl]-5-oxo-pyrrolidine-2-carboxamide formation at 0.2 mg/ml incubated for 60 mins by UPLC-MS/MS analysis; assay type: ADME, Microsome; conditions: 1 h
# Procedure, shortened: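 Human liver microsomes (2 mg protein/mL) pre-activated with alamethicin in 0.1 M Tris-HCl/10 mM MgCl₂ pH 7.4, added to dried residue of 0.2 mg/mL compound solution; cofactors UDPGA 5 mM, NADPH 1.3 mM, G6P 3.3 mM, G6PD 0.5 U/mL. 37 °C, 60 min; stopped with methanol plus internal standards. Supernatant analysed by online-extraction UPLC on C18 with Q-TOF MS, ESI+.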
# [2] = target: T1, P2X purinoceptor 7 (Homo sapiens) (UniProt Q99572); experiment: Antagonist activity at P2X7R in human THP1 cells assessed as inhibition of LPS and BzATP-induced cell death at 10^-6 mol/L pretreated with compound followed by LPS/BzATP addition and measured after 6 hrs by sytox green dye based flow cytometry; conditions: THP-1
# T1 sequence (whole entry): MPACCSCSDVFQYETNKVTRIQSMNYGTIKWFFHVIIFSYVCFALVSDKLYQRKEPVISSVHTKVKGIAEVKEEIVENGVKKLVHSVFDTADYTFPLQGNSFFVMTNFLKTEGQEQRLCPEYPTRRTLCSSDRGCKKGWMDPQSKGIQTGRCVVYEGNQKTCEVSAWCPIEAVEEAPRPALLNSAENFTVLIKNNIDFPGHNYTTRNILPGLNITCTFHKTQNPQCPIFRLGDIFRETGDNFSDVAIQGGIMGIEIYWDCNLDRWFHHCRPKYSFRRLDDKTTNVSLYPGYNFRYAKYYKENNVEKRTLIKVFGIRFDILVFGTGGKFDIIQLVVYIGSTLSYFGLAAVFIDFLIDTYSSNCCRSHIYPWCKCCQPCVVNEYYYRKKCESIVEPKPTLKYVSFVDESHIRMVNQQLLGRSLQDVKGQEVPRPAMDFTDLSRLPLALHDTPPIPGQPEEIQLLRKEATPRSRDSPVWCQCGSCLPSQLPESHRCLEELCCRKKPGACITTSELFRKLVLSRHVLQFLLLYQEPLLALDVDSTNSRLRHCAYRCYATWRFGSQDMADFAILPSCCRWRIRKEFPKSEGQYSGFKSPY
# [3] = target: T1, P2X purinoceptor 7 (Homo sapiens); experiment: Antagonist activity at P2X7R in human THP1 cells assessed as inhibition of LPS and BzATP-induced ROS production at 10^-6mol/L pretreated with compound followed by LPS/BzATP addition and measured after 4 hrs by kinetic chemiluminescence based fluorometric analysis; assay type: cell-based; conditions: THP-1
# Procedure, shortened: (§1)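 Differentiated THP-1 macrophages (10^5 cells, RPMI 1640 + 10% FBS) pretreated with antagonist at 10^-6 mol/L before LPS (10 μmol/L) and BzATP (70 μmol/L), 37 °C, 5% CO2; ROS detected as luminol (50 μM)/horseradish peroxidase (50 μg/mL) chemiluminescence on a fluorometer; H2O2 without cells as positive control.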
# [4] = target: T1, P2X purinoceptor 7 (Homo sapiens); experiment: Antagonist activity at P2X7R in human THP1 cells assessed as inhibition of LPS and BzATP-induced cell death at 10^-6 mol/L pretreated with compound followed by LPS/BzATP addition and measured after 4 hrs by sytox green dye based flow cytometry; conditions: THP-1
# Mus musculus [5] = experiment: Antiinflammatory activity against DSS-induced colitis C57BL/6J mouse model assessed as reduction in DAI score at 2.5 mg/kg, ip administered daily and measured for 15 days; assay type: functional; conditions: 360 h
# Procedure, shortened: (§2)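 DSS colitis in WT mice: 3.8% DSS in drinking water days 1–5, then tap water for 10 days; compound 2.5 mg/kg given i.p. daily in 10% DMSO/PBS; cohorts of 10 mice per group, placebo as comparator; weight loss and clinical disease score tracked; colon sections at day 14 stained with H&E and histologically scored; data as mean ± SEM.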
# Mus musculus [6] = experiment: Antiinflammatory activity against DSS-induced colitis C57BL/6J mouse model assessed as body weight loss at 2.5 mg/kg, ip administered daily and measured for 15 days relative to placebo-treated control; assay type: functional; procedure, shortened: as §2
# Mus musculus [7] = experiment: Antiinflammatory activity against DSS-induced colitis C57BL/6J mouse model assessed as areas of normal colonic mucosa with straight and larger crypts on muscularis mucosa at 2.5 mg/kg, ip administered daily and measured after day 14 by hematoxylin and eosin staining based microscopic analysis; assay type: functional, organism-based; procedure, shortened: as §2
# [8] = target: T1, P2X purinoceptor 7 (Homo sapiens); experiment: Antagonist activity at P2X7R in human THP1 cells assessed as inhibition of LPS and BzATP-induced mature form of IL-1beta expression in whole cell extract at 10^-6 mol/L pretreated with compound followed by LPS/BzATP addition and measured after 2 to 6 hrs by Western blot analysis; assay type: cell-based; conditions: THP-1
# Mus musculus [9] = experiment: Antiinflammatory activity against DSS-induced colitis C57BL/6J mouse model assessed as reduction in rectal bleeding at 2.5 mg/kg, ip administered daily and measured for 15 days; assay type: functional, organism-based; procedure, shortened: as §2
# Mus musculus [10] = experiment: Antiinflammatory activity against DSS-induced colitis C57BL/6J mouse model assessed as decrease in inflammation level in colon at 2.5 mg/kg, ip administered daily and measured after day 14 by hematoxylin and eosin staining based microscopic analysis; assay type: functional; conditions: 336 h; procedure, shortened: as §2
# Mus musculus [11] = experiment: Antiinflammatory activity against DSS-induced colitis C57BL/6J mouse model assessed as reduction in diarrhea at 2.5 mg/kg, ip administered daily and measured for 15 days; assay type: functional, organism-based; procedure, shortened: as §2
# [12] = target: T1, P2X purinoceptor 7 (Homo sapiens); experiment: Antagonist activity at P2X7R in human THP1 cells assessed as inhibition of LPS and BzATP-induced ROS production at 10^-6mol/L pretreated with compound followed by LPS/BzATP addition and measured after 5 hrs by kinetic chemiluminescence based fluorometric analysis; assay type: cell-based; conditions: THP-1; procedure, shortened: as §1
# [13] = target: T1, P2X purinoceptor 7 (Homo sapiens); experiment: Antagonist activity at P2X7R in human THP1 cells assessed as inhibition of LPS and BzATP-induced ROS production at 10^-6mol/L pretreated with compound followed by LPS/BzATP addition and measured after 6 hrs by kinetic chemiluminescence based fluorometric analysis; assay type: cell-based; conditions: THP-1; procedure, shortened: as §1
Compound,Drug metabolism [1],inhibition [2],inhibition [3],inhibition [4],inhibition in vivo at 2.5 mg/kg (Mus musculus [5]) [%],Activity (Mus musculus [6]) [%],Activity (Mus musculus [7]),inhibition [8],Activity (Mus musculus [9]),inhibition in vivo at 2.5 mg/kg (Mus musculus [10]) [%],Activity (Mus musculus [11]),inhibition [12],inhibition [13]
O=C(NCc1ccc(Cl)cc1Cl)[C@@H]1CCC(=O)N1c1cccs1,Metabolite_Detected,inactive,Active,Active,31,50,Active,Active,Active,42 to 50,Active,Active,inactive
O=C(NCc1ccc(Cl)cc1Cl)[C@@H]1CCC(=O)N1c1ccsc1,–,inactive,Active,Active,–,–,–,Active,–,–,–,Active,inactive
